{"source": "ChEMBL document CHEMBL3351977", "about": "“Chemotherapy of leishmaniasis part XIII: design and synthesis of novel heteroretinoid-bisbenzylidine ketone hybrids as antileishmanial agents” (Bioorg Med Chem Lett, 2015)", "key": {"Leishmania donovani [1]": {"tested_on": "Leishmania donovani", "experiment": "Ratio of Sodium stibogluconate IC50 to compound IC50 for amastigote stage of Leishmania donovani MHOM/IN/80/Dd8 infected in mouse J774.1 cells", "type": "functional"}, "Leishmania donovani [2]": {"tested_on": "Leishmania donovani", "experiment": "Ratio of Miltefosine IC50 to compound IC50 for amastigote stage of Leishmania donovani MHOM/IN/80/Dd8 infected in mouse J774.1 cells", "type": "functional"}, "[3]": {"experiment": "(§1) Selectivity index, ratio of CC50 for African green monkey Vero cells to IC50 for amastigote stage of Leishmania donovani MHOM/IN/80/Dd8", "type": "functional", "summary_of_the_method": "(§2)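 SI was calculated as CC50 on Vero cells (MTT viability) divided by IC50 on L. donovani intramacrophagic amastigotes. IC50 came from four-parameter Hill regression and CC50 from a Huber–Koella template. Both are means of three independent experiments.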"}, "Leishmania donovani [4]": {"tested_on": "Leishmania donovani", "experiment": "Antileishmanial activity against amastigote stage of Leishmania donovani MHOM/IN/80/Dd8 infected in mouse J774.1 cells after 72 hrs by luciferase reporter gene assay", "type": "functional, organism-based", "summary_of_the_method": "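Intracellular L. donovani amastigotes growing inside macrophages were exposed to a concentration series. IC50 was obtained by nonlinear regression of the concentration-response curve with a four-parameter Hill equation. Values are mean ± S.D. of three independent experiments. Reference drugs were sodium stibogluconate and miltefosine.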"}, "[5]": {"experiment": "(§3) Cytotoxicity against African green monkey Vero cells assessed as cell viability after 72 hrs by MTT assay", "type": "cell-based", "conditions": "chlorocebus sabaeus, Vero cells", "summary_of_the_method": "(§4)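 Vero cells were used, with viability read by MTT assay and podophyllotoxin as the reference cytotoxic drug. CC50 (50% maximum cytotoxic concentration) was estimated with a preformed template following Huber and Koella. Values are mean ± S.D. of three independent experiments.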"}, "Vero [6]": {"tested_on": "Vero", "experiment": "as §1", "type": "functional", "summary_of_the_method": "as §2"}, "Vero [7]": {"tested_on": "Vero", "experiment": "as §3", "type": "cell-based", "conditions": "chlorocebus sabaeus, vero, 72 h", "summary_of_the_method": "as §4"}, "[8]": {"conditions": "Leishmania donovani, MHOM/IN/80/Dd8, J774.1, 72 h"}}}
{"compound": "COc1cc(/C=C2\\CN(C(=O)c3cc(/C=C/C4C(C)=CCCC4(C)C)on3)C/C(=C\\c3ccc(OCc4ccccc4)c(OC)c3)C2=O)ccc1OCc1ccccc1", "note": "(stereo unspecified)", "values": [{"measurement": "Ratio IC50", "setting": "Leishmania donovani [1]", "result": 10}, {"measurement": "Ratio IC50", "setting": "Leishmania donovani [2]", "result": 1.6}, {"measurement": "Ratio CC50/IC50", "setting": "[3]", "result": ">79.68"}, {"measurement": "IC50", "setting": "Leishmania donovani [4]; [8]", "result": 5.02, "unit": "µM"}, {"measurement": "CC50 at 72 h", "setting": "[5]", "result": "> 400", "unit": "µM"}]}
{"compound": "CC1=CCCC(C)(C)C1/C=C/c1cc(C(=O)N2C/C(=C\\c3ccc(Cl)cc3)C(=O)/C(=C/c3ccc(Cl)cc3)C2)no1", "note": "(stereo unspecified)", "values": [{"measurement": "IC50", "setting": "Leishmania donovani [4]; [8]", "result": "> 40", "unit": "µM"}]}
{"compound": "SODIUM ANTIMONY GLUCONATE [listing 1 of 2 here]", "values": [{"measurement": "Ratio CC50/IC50", "setting": "Vero [6]", "result": "> 7.53"}]}
{"compound": "CCOc1cc(/C=C2\\CN(C(=O)c3cc(/C=C/C4C(C)=CCCC4(C)C)on3)C/C(=C\\c3ccc(O)c(OCC)c3)C2=O)ccc1O", "note": "(stereo unspecified)", "values": [{"measurement": "Ratio CC50/IC50", "setting": "[3]", "result": 4.53}, {"measurement": "IC50", "setting": "Leishmania donovani [4]; [8]", "result": 6.1, "unit": "µM"}, {"measurement": "CC50 at 72 h", "setting": "[5]", "result": 27.7, "unit": "µM"}]}
{"compound": "COc1ccccc1/C=C1\\CN(C(=O)c2cc(/C=C/C3C(C)=CCCC3(C)C)on2)C/C(=C\\c2ccccc2OC)C1=O", "note": "(stereo unspecified)", "values": [{"measurement": "IC50", "setting": "Leishmania donovani [4]; [8]", "result": "> 20", "unit": "µM"}]}
{"compound": "COc1ccc(/C=C2\\CN(C(=O)c3cc(/C=C/C4C(C)=CCCC4(C)C)on3)C/C(=C\\c3ccc(OC)cc3)C2=O)cc1", "note": "(stereo unspecified)", "values": [{"measurement": "IC50", "setting": "Leishmania donovani [4]; [8]", "result": "> 40", "unit": "µM"}]}
{"compound": "CCCCCCCCCCCCCCCCOP(=O)([O-])OCC[N+](C)(C)C", "note": "[MILTEFOSINE]", "values": [{"measurement": "Ratio CC50/IC50", "setting": "[3]", "result": 6.52}, {"measurement": "IC50", "setting": "Leishmania donovani [4]; [8]", "result": 8.1, "unit": "µM"}]}
{"compound": "COc1cc(/C=C2\\CN(C(=O)c3cc(/C=C/C4C(C)=CCCC4(C)C)on3)C/C(=C\\c3cc(OC)c(OC)c(OC)c3)C2=O)cc(OC)c1OC", "note": "(stereo unspecified)", "values": [{"measurement": "Ratio CC50/IC50", "setting": "[3]", "result": 5.38}, {"measurement": "IC50", "setting": "Leishmania donovani [4]; [8]", "result": 4.7, "unit": "µM"}, {"measurement": "CC50 at 72 h", "setting": "[5]", "result": 25.3, "unit": "µM"}]}
{"compound": "COc1cc(/C=C2\\CN(C(=O)c3cc(/C=C/C4C(C)=CCCC4(C)C)on3)C/C(=C\\c3ccc(O)c(OC)c3)C2=O)ccc1O", "note": "(stereo unspecified)", "values": [{"measurement": "Ratio CC50/IC50", "setting": "[3]", "result": 12.81}, {"measurement": "IC50", "setting": "Leishmania donovani [4]; [8]", "result": 1.83, "unit": "µM"}, {"measurement": "CC50 at 72 h", "setting": "[5]", "result": 23.4, "unit": "µM"}]}
{"compound": "SODIUM ANTIMONY GLUCONATE [listing 2 of 2 here]", "values": [{"measurement": "IC50", "setting": "Leishmania donovani [4]; j774.1", "result": 53.1, "unit": "µM"}, {"measurement": "CC50", "setting": "Vero [7]", "result": "> 400", "unit": "µM"}]}
{"compound": "CC1=CCCC(C)(C)C1/C=C/c1cc(C(=O)N2C/C(=C\\c3ccc(OCc4ccccc4)cc3)C(=O)/C(=C/c3ccc(OCc4ccccc4)cc3)C2)no1", "note": "(stereo unspecified)", "values": [{"measurement": "IC50", "setting": "Leishmania donovani [4]; [8]", "result": "> 40", "unit": "µM"}]}
{"compound": "COc1ccc(/C=C2\\CN(C(=O)c3cc(/C=C/C4C(C)=CCCC4(C)C)on3)C/C(=C\\c3ccc(OC)c(OC)c3)C2=O)cc1OC", "note": "(stereo unspecified)", "values": [{"measurement": "Ratio CC50/IC50", "setting": "[3]", "result": 12.2}, {"measurement": "IC50", "setting": "Leishmania donovani [4]; [8]", "result": 3.75, "unit": "µM"}, {"measurement": "CC50 at 72 h", "setting": "[5]", "result": 45.8, "unit": "µM"}]}
